Source: ChEMBL document CHEMBL1140114, “Antitumor compounds based on a natural product consensus pharmacophore” (J Med Chem, 2008)
Active and inactive are the calls of the source. The rule behind the calls is not given here.

Key:
[1] = Cytotoxicity against human JeKo1 cells after 72 hrs by XTT colorimetric assay; format: functional, cell-based; details: JeKo-1, 72 h
Outline: (§1)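 Mantle cell lymphoma lines (JeKo-1, JVM-2), screened within a seven-line human tumour panel. Viability read out by XTT colorimetric cytotoxicity assay, with IC50 estimated from the resulting growth inhibition data.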

JVM-2 = assay: Cytotoxicity against human JVM2 cells after 72 hrs by XTT colorimetric assay; format: functional, cell-based; details: JVM-2, 72 h; outline: as §1
MCF7 [2] = assay: Cytotoxicity against human MCF7 cells after 72 hrs by XTT colorimetric assay; format: functional, cell-based; details: MCF7, 72 h
Outline: (§2)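 Seven-line tumour panel run with an XTT colorimetric cytotoxicity read-out; IC50 values estimated from the XTT data. Tissue origins: A549 lung carcinoma, MCF-7 breast cancer, OVCAR-3 ovarian cancer, PC-3 prostate cancer, WiDr colorectal cancer.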

OVCAR-3 = assay: Cytotoxicity against human OVCAR-3 cells after 72 hrs by XTT colorimetric assay; format: functional, cell-based; details: OVCAR-3, 72 h; outline: as §2
WiDr [3] = assay: Cytotoxicity against human WiDr cells after 72 hrs by XTT colorimetric assay
A549 [4] = assay: Cytotoxicity against human A549 cells after 72 hrs by XTT colorimetric assay; format: functional, cell-based; details: A549, 72 h; outline: as §2
PC-3 = assay: Cytotoxicity against human PC3 cells after 72 hrs by XTT colorimetric assay; format: functional, cell-based; details: PC-3, 72 h; outline: as §2
NIH3T3 = assay: Cytotoxicity against mouse NIH3T3 cells upto 5 uM after 72 hrs by XTT colorimetric assay; format: cell-based; details: nih3t3, 72 h
Outline: (§3)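 Initial screen on a five-line panel (A549, COS-7, MCF-7, WiDr, NIH3T3). Compounds were tested at concentrations up to 5 µM. Read-out was percent inhibition of cell growth at the highest concentration, 5 µM.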

A549 [5] = assay: Cytotoxicity against human A549 cells upto 5 uM after 72 hrs by XTT colorimetric assay; format: functional, cell-based; outline: as §3
[6] = Cytotoxicity against african green monkey COS7 cells upto 5 uM after 72 hrs by XTT colorimetric assay; format: cell-based; details: chlorocebus aethiops, cos-7, 72 h; outline: as §3
MCF7 [7] = assay: Cytotoxicity against human MCF7 cells upto 5 uM after 72 hrs by XTT colorimetric assay; format: functional, cell-based; outline: as §3
WiDr [8] = assay: Cytotoxicity against human WiDr cells upto 5 uM after 72 hrs by XTT colorimetric assay; format: functional, cell-based; outline: as §3
A549 [9] = assay: Cytotoxicity against human A549 cells at 5 uM after 72 hrs by XTT colorimetric assay; format: functional; outline: as §3
MCF7 [10] = assay: Cytotoxicity against human MCF7 cells at 5 uM after 72 hrs by XTT colorimetric assay; format: functional; outline: as §3

## CC(=O)O[C@@H](C)/C=C\C(=O)N[C@H]1CC[C@@H](C/C=C(C)/C=C/[C@@H]2C[C@]3(CO3)CC(C)(C)O2)CC1
[1]
  IC50: 100 nM
JVM-2
  IC50: 130 nM
MCF7 [2]
  IC50: 2290 nM
OVCAR-3
  IC50: 1980 nM
WiDr [3]
  IC50: 2030 nM
A549 [4]
  IC50: 4650 nM
PC-3
  IC50: 2120 nM

## CC(=O)O[C@@H](C)/C=C\C(=O)N[C@H]1CC[C@@H](CNC(=O)OC[C@@H]2C[C@]3(CO3)CC(C)(C)O2)CC1
NIH3T3
  Activity: Not Active
A549 [5]
  Activity: inactive
[6]
  Activity: Not Active
MCF7 [7]
  Activity: inactive
WiDr [8]
  Activity: inactive

## CC(=O)O[C@@H](C)/C=C\C(=O)N[C@@H]1C[C@H](C)[C@H](C/C=C(C)/C=C/[C@H]2O[C@](C)(O)C[C@@]3(CO3)[C@@H]2O)O[C@@H]1C
MCF7 [2]
  IC50: 1.8 nM
A549 [4]
  IC50: 1.3 nM

## CC(=O)O[C@@H](C)/C=C\C(=O)N[C@H]1CC[C@@H](COC(=O)OC[C@@H]2C[C@]3(CO3)CC(C)(C)O2)CC1
A549 [9]
  Activity: 10%
MCF7 [10]
  Activity: 10%

## CC[C@H](O)[C@@H](C)[C@H]1O[C@@H]1C[C@H](C)/C=C/C=C(\C)[C@H]1OC(=O)C[C@H](O)CC[C@@](C)(O)[C@@H](OC(C)=O)CC[C@@H]1C [PLADIENOLIDE B]
MCF7 [2]
  IC50: 0.4 nM
OVCAR-3
  IC50: 0.4 nM
WiDr [3]
  IC50: 0.86 nM
A549 [4]
  IC50: 1.4 nM
PC-3
  IC50: 2.3 nM
